Experiments:
[1] = Cytotoxicity against MDCK cells after 48 hrs by CellTiter 96 AQueous Non-Radioactive cell proliferation assay; assay type: cell-based, Canis lupus familiaris; conditions: dog
Summary of the method: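 MDCK cells (1 × 10^5 cells/mL) exposed to inhibitor without virus, same steps as the antiviral assay: 48 h at 37 °C, 5% CO2, viability by MTS-type reagent, absorbance at 490 nm. CC50 is the 50% cytotoxic concentration. Highest concentration tested was 100 μM.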

[2] = Prodrug conversion in rabbit serum assessed as formation of (3R,4R)-[3-((S)-1-Acetamido-2-ethylbutyl)-4-guanidinocyclopent-1-en-1-yl]phosphonic acid at 1 mM at 37 degC after 24 to 96 hrs by HPLC/ESI-HRMS analysis; assay type: ADME, Oryctolagus cuniculus; conditions: 1000 µM

| SMILES | CC50 at 48 h [1] [µM] | Drug metabolism [2] |
| --- | --- | --- |
| CCOP(=O)(O)[C@H]1C[C@@H](NC(=N)N)[C@H]([C@@H](NC(C)=O)C(CC)CC)[C@@H]1O | > 100 | – |
| CCC(CC)[C@H](NC(C)=O)[C@@H]1C=C(P(=O)(O)O)C[C@H]1NC(=N)N | > 100 | – |
| CC(=O)N[C@H]1[C@H]([C@H](O)[C@H](O)CO)OC(C(=O)O)=C[C@@H]1NC(=N)N [ZANAMIVIR] | > 100 | – |
| CCC(CC)[C@H](NC(C)=O)[C@@H]1[C@H](O)[C@@H](P(=O)(O)O)C[C@H]1NC(=N)N | > 100 | – |
| CCCCCCOP(=O)(O)[C@H]1C[C@@H](NC(=N)N)[C@H]([C@@H](NC(C)=O)C(CC)CC)[C@@H]1O | > 100 | – |
| CCC(CC)O[C@@H]1C=C(C(=O)O)C[C@H](N)[C@H]1NC(C)=O [OSELTAMIVIR CARBOXYLATE] | > 100 | – |
| CCC(CC)[C@H](NC(C)=O)[C@@H]1C[C@@H](P(=O)(O)O)C[C@H]1NC(=N)N | > 100 | – |
| CCCCCCOP(=O)(O)C1=C[C@@H]([C@@H](NC(C)=O)C(CC)CC)[C@H](NC(=N)N)C1 | > 100 | – |
| CCCCCCOP(=O)(O)[C@@H]1C[C@@H]([C@@H](NC(C)=O)C(CC)CC)[C@H](NC(=N)N)C1 | > 100 | – |
| CCOP(=O)(O)C1=C[C@@H]([C@@H](NC(C)=O)C(CC)CC)[C@H](NC(=N)N)C1 | > 100 | metabolite_notdetected |
| CCC(CC)[C@H](NC(C)=O)[C@@H]1[C@H](O)[C@@H](C(=O)O)C[C@H]1NC(=N)N [PERAMIVIR ANHYDROUS] | > 100 | – |
| CCOP(=O)(O)[C@@H]1C[C@@H]([C@@H](NC(C)=O)C(CC)CC)[C@H](NC(=N)N)C1 | > 100 | – |

From ChEMBL document CHEMBL3817747 (J Med Chem, 2016)
